# Source: ChEMBL document CHEMBL1153193, “Microwave-assisted synthesis and structure-activity relationships of neuroactive pyrazolo[3,4-b]pyrrolo[3,4-d]pyridine derivatives” (Bioorg Med Chem Lett, 2010)
# Tested on: Mus musculus
# Assay: Sedative activity in Swiss mouse assessed as reduction of locomotor activity at 10 umol/kg, ip after 40 mins
# Assay type: organism-based
# Conditions: in vivo; call rule not given here
# Method in brief: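 Mice received a single screening dose intraperitoneally. Motor activity was counted over the 40 min after injection and expressed as movements per minute. An untreated control group and a midazolam reference group (2 mg/kg) were run alongside. Data are given as means ± SEM, and significance was tested against control.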
row,Compound,Activity
1,Cc1ccc(N2C(=O)c3cnc4c(c(C)nn4C)c3C2=O)cc1,Not Active
2,Cc1nn(C)c2ncc3c(c12)C(=O)N(c1ccc(C(=O)O)cc1)C3=O,Not Active
3,Cc1nn(-c2ccccc2)c2ncc3c(c12)C(=O)N(c1ccc([N+](=O)[O-])cc1)C3=O,Active
4,Cc1nn(-c2ccccc2)c2ncc3c(c12)C(=O)N(c1ccc(C(=O)O)cc1)C3=O,Not Active
5,Cc1nn(C)c2ncc3c(c12)C(=O)N(c1ccccc1)C3=O,Not Active
6,Cc1nn(-c2ccccc2)c2ncc3c(c12)C(=O)N(c1ccc(Cl)cc1)C3=O,Not Active
7,Cc1ccc(N2C(=O)c3cnc4c(c(C)nn4-c4ccccc4)c3C2=O)cc1,Not Active
8,COc1ccc(N2C(=O)c3cnc4c(c(C)nn4-c4ccccc4)c3C2=O)cc1,Active
9,Cc1nn(-c2ccccc2)c2ncc3c(c12)C(=O)N(c1ccccc1)C3=O,Not Active
10,Cc1nn(C)c2ncc3c(c12)C(=O)N(c1ccc([N+](=O)[O-])cc1)C3=O,Not Active
11,Cc1nn(C)c2ncc3c(c12)C(=O)N(c1ccc(Cl)cc1)C3=O,Not Active
12,COc1ccc(N2C(=O)c3cnc4c(c(C)nn4C)c3C2=O)cc1,Not Active
